# Assay outcomes from PubChem.
# An excerpt weighted towards active compounds, which were near 1.1% of everything screened.
# miR-122 sensor = miR-122 Renilla sensor signal increase in Huh7, primary screen, miR-122 inhibitor project, cell-based, single point, plate reader. Huh7 miR-122 Renilla luciferase sensor, 48 h; neutral wells = 0, positive control = 100. activation (reporter increase), % at 12.5 µM. 0.3% of 340,000 active. AID 602342, 2012;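 active = mean replicate activation score at least 90 and every replicate individually at or above 90; inconclusive = only one of the two criteria met; inactive = neither criterion met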;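 also: higher luciferase means less miR-122 activity so hits act as miR-122 inhibitors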
# PglD inh = C. jejuni PglD acetyltransferase inhibitors, primary screen, biochemical, DTNB colorimetric, single point. purified PglD enzyme, DTNB colorimetric CoA detection. inhibition, % at 12.5 µM. 0.098% of 360,000 active. AID 602405, 2012; in the data active = inhibition above about 16%, passing the limit was not always enough; inconclusive = no clear call, values can overlap the other calls
# CAL PDZ FP-1 = untagged CAL PDZ binding inhibitors, primary screen, biochemical, fluorescence polarization, HTS | AID 602252, 2012 | inhibition, % at 24.9 µM | purified CAL PDZ, TMR-peptide fluorescence polarization, 1 h | 0.92% of 300,000 active;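 active = mean inhibition of at least 30% with at least half of replicates also reaching 30%; inconclusive = no clear call, values can overlap the other calls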;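 also: 0% = DMSO neutral control and 100% = excess unlabeled competitor peptide PRC23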
# Cneo AK release = Cryptococcus neoformans cell lysis inducers, primary screen, AK release luminescence, single concentration; C. neoformans lysis, adenylate kinase release luminescence, 4 h; normalised: neutral wells 0, clomiphene wells 100; lysis activity, % at 15 µM; 0.2% of 360,000 active; AID 651654, 2012;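 active = mean lysis activity across replicates of at least 80%, whatever share of replicates individually reach that level; inactive = mean lysis activity below 80%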
#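 Assay system: C. neoformans cells. Amount: yeast cell density of 5 × 10^6 cells/mL. Technique: AK luminescence. Buffer or medium: YPD. Times: static 4 h at 37 °C with compound, 1 h detection. Dosing: single-point compound dose. Read-out: lysis from increased AK signal.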
# CAL PDZ FP-2 = CAL PDZ peptide-binding inhibitors, primary screen, biochemical, fluorescence polarization, Cer-tagged CAL PDZ, HTS | Golgi-associated PDZ and coiled-coil motif-containing protein (Homo sapiens), Q9HD26 | 0.02% of 330,000 active | purified CAL PDZ, TMR-peptide fluorescence polarization, 1 h | AID 504414, 2011 | inhibition, % at 20 µM;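 active = highest replicate inhibition of at least 40%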;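 also: plate controls were DMSO neutral control wells for no effect and unlabeled competitor peptide control wells for full effect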
#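 Material: tagged CAL PDZ domain; buffer or medium: 25 mM sodium phosphate pH 7.4, 150 mM NaCl, TCEP, IgG, Thesit; compound dosing: single point, 20 µM; schedule: 1 h incubation at room temperature before polarization reading; measured by: FP readout, S and P plane fluorescence; read-out basis: percent inhibition from loss of millipolarization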
# * hit, by the source's call; ? = inconclusive; nt = not tested or not shown; [ ] = dose if it differs, or a comment.
SMILES,miR-122 sensor,PglD inh,CAL PDZ FP-1,Cneo AK release,CAL PDZ FP-2
CC(OC(=O)c1ccc(Cl)c([N+](=O)[O-])c1)C(=O)N1CCN(Cc2ccccc2)CC1 (stereo unspecified),-3.6,-5.4,146.9*,-0.4,-0.3
O=C(CN1CCOCC1)NCC[C@@H]1CC[C@H](NS(=O)(=O)c2ccc(F)cc2)[C@@H](CO)O1,7.7[16.7 µM],-5.6,nt,-21.2,nt
N#C[C@H]1[C@H](c2ccc(C#CC3CCCCC3)cc2)[C@@H](CO)N1C(=O)Cc1ccccn1,nt,-3.4,nt,0.9,nt
CCCN(CCC)Cc1c(C(=O)N/N=C/C(C)=C\c2ccco2)nnn1-c1nonc1N,44.2,1.9,65.9*,0.0,-0.4
O=C(C[C@H]1CC[C@H](NC(=O)C2CCOCC2)[C@H](CO)O1)NCc1ccccc1Cl,60.7[16.7 µM],22.6,nt,12.6,nt
O=C(Nc1ccccc1)[C@@H]1[C@@H](CO)[C@@H]2Cn3c(cccc3=O)[C@H]1N2C(=O)c1ccc(F)cc1,1.1[16.7 µM],0.0,nt,1.2,nt
CC1CCCCN1CCCNC(=O)c1c(O)nc2ccccn2c1=O (stereo unspecified),-0.4,-5.1,4.9,-2.4,0.5
CCC(=O)N1[C@H](CO)[C@@H](c2ccc(-c3cccnc3)cc2)[C@@H]1CN(C)C(C)=O,-21.4[16.7 µM],-1.6,nt,104.1*,nt
Cc1c(C2N3CC4(C)CN2CC(C)(C3)C4=O)c2ccccc2n1C (stereo unspecified),-8.3,1.9,-0.9,3.2,0.4
CCn1nnc(NC(=O)Cc2ccc(Cl)cc2)n1,nt,nt,102.3*,nt,-0.7
O=C(Nc1ccc(F)cc1)N1C[C@@H]2[C@H](c3ccccc31)[C@H](CO)N2Cc1cocn1,-2.8[16.7 µM],-1.5,nt,91.3*,nt
NC(=O)c1ccc(Oc2ccc(C(N)=O)cc2)cc1,1.0,-0.6,-4.3,1.0,-2.7
Cc1noc(C)c1NC(=O)Nc1ccc2c(c1)C(=O)N([C@@H](C)CO)C[C@@H](C)[C@@H](CN(C)S(C)(=O)=O)O2,-1.9[16.7 µM],-9.3,nt,-1.3,nt
CC(C(=O)O)c1cccc(C(=O)c2ccccc2)c1 (stereo unspecified),8.6,1.3,32.4*,0.5,-0.2
COc1cc(NS(=O)(=O)c2csc(C(N)=O)c2)cc(OC)c1,99.3*,2.2,-1.6,-1.3,0.6
C[C@H]1CN([C@@H](C)CO)C(=O)c2cc(C#Cc3cccnc3)cnc2O[C@@H]1CN(C)C(=O)CC1CC1,8.3[16.7 µM],4.2,nt,2.9,nt
O=C(CN1CCN(C/C=C/c2ccccc2)CC1)NC(=O)NC1CCCCC1,nt,nt,72.2*,nt,nt
Cc1[nH]c2ccccc2c1C(=O)CCl,nt,nt,62.6*,nt,-0.5
CC(Sc1nnnn1C)C(=O)Nc1ccc2c(c1)OCCO2 (stereo unspecified),nt,nt,43.9*,nt,-0.8
CCN1C(c2ccccc2)=C(c2ccccc2)S/C1=C/C=C1\SC(=S)N(C)C1=O,nt,-1.0,36.1*,0.4,-1.9
COC(=O)c1ccccc1NC(=O)CCCn1nc(C)c2c(C)n(-c3ccccc3)nc2c1=O,nt,4.4,nt,1.8,0.2
Cc1cc2oc(C(=O)N3CCN(CCc4ccccn4)CC3)c(C)c2cc1C,-7.3,3.9,-0.2,1.7,-2.7
COc1ccc(C(=O)NCC(=O)OCC(=O)c2ccc(Cl)cc2)cc1OC,-5.4,1.9,33.9*,-0.5,0.0
NC(=S)NNc1cc(Cl)cc(Cl)c1,-11.5,-1.5,97.0*,-0.6,nt
Cc1cc(C)cc(NC2=CC(=O)CC(c3ccco3)C2)c1 (stereo unspecified),nt,nt,nt,nt,-1.3
COc1cccc(CN(C)C(=O)CN2C(=O)NC(c3ccccc3)(c3ccccc3)C2=O)c1,-3.3,2.8,79.0*,-0.7,0.0
CC(C)(C)NS(=O)(=O)c1ccc(NC(=S)NC(=O)C2CC2)cc1,195.6*,0.6,-12.3,1.5,-7.9
COc1ccc(S(=O)(=O)N[C@H]2C=C[C@@H](CC(=O)N3CCc4ccccc4C3)O[C@@H]2CO)cc1,-7.0[16.7 µM],0.5,nt,5.3,nt
CN(C)CCCn1c(=O)n(C2CCCCC2)c(=O)c2c3c(sc21)CCCCC3,-0.4,-2.6,-2.6,87.6*,-2.8
COc1ccc(S(=O)(=O)Nc2cccc3c2O[C@@H](CN(C)Cc2ccc(C(F)(F)F)cc2)[C@H](C)CN([C@H](C)CO)C3=O)cc1,102.2*[16.7 µM],-2.0,nt,41.9,nt
